Measurements as given in ChEMBL document CHEMBL1129359, “Alkyl and alkoxyethyl antineoplastic phospholipids” (J Med Chem, 1996).
Converted amounts (≈) assume the structure as drawn. The source made the active and inactive calls. No cut-off for these calls is given here.

Experiments:
[1] = In vitro cytotoxic effect in 1 of 6 human tumor xenografts, LXFS; assay type: functional
Outline: (§1)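 Double-layer soft-agar clonogenic assay. Tumor cells come from human tumor xenografts serially passaged in nude mice. Cells are dispersed with collagenase 0.05%, DNase 0.07% and hyaluronidase 0.1% (37 °C, 30 min), sieved, and viability is checked by trypan blue. 20 000–200 000 cells go in 0.4% agar over a 0.7% agar base in IMDM with 20% FCS. Drug is overlaid continuously for at least 1 week.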

[2] = test system: panel of six human tumor xenografts (Homo sapiens); experiment: In vitro cytotoxicity in six human tumor xenografts.
[3] = target: T1, M-phase inducer phosphatase 1 (Homo sapiens, UniProt P30304); experiment: Inhibition of Cell division cycle 25 (Cdc25) phosphatase
T1 sequence (P30304 whole entry): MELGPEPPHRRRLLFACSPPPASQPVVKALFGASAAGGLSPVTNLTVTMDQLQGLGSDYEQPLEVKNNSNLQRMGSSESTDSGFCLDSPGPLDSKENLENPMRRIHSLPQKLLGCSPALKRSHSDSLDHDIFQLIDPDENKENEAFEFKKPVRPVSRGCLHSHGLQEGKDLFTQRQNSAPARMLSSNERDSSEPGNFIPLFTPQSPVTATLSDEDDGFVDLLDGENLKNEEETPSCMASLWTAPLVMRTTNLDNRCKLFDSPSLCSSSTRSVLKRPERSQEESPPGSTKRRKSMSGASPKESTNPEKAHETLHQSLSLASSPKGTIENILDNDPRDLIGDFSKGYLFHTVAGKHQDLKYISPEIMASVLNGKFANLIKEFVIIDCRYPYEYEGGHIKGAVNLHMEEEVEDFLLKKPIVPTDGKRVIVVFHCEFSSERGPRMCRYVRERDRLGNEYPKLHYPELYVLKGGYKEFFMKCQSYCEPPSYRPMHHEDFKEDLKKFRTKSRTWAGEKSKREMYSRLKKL
Outline: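 Enzyme is GST-human cdc25A fusion expressed in E. coli and purified on glutathione-agarose. Enzyme and DTT in Tris buffer are preincubated 15 min at 37 °C. The reaction starts with p-nitrophenyl phosphate (500 mM stock) and runs 60 min at 37 °C. Absorbance is read at 405 nm, and the no-enzyme blank is subtracted.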

LXFL 529/ LXFS 538 = experiment: In vitro cytotoxicity in nonsmall cell lung carcinoma cell line LXFL 529 and small cell lung carcinoma cell line LXFS 538 human tumor xenografts.; assay type: functional; outline: as §1
[4] = In vitro cytotoxic effect in 1 of 6 human tumor xenografts, RXF; assay type: functional; outline: as §1
CXF1103 = experiment: In vitro cytotoxicity against human tumor xenograft CXF 1103 colorectal adenocarcinoma; assay type: functional; outline: as §1
OVXF1023 cell line = experiment: In vitro cytotoxicity against human tumor xenograft OVXF1023 ovarian adenocarcinoma; assay type: functional; outline: as §1
[5] = In vitro cytotoxic effect in 3 of 6 human tumor xenografts, LXFS, MEXF and RXF; assay type: functional; outline: as §1
LXFL 529 = experiment: In vitro cytotoxicity against human tumor xenograft LXFL 529 Nonsmall cell lung carcinoma; assay type: functional; outline: as §1
LXFS538 = experiment: In vitro cytotoxicity against human tumor xenograft LXFS 538 small cell lung carcinoma; assay type: functional; outline: as §1
MEXF989 = experiment: In vitro cytotoxicity against human tumor xenograft MEXF 989 melanoma; assay type: functional; outline: as §1
RXF 423 = experiment: In vitro cytotoxicity against human tumor xenograft RXF 423 renal cancer; assay type: functional; outline: as §1
[6] = In vitro cytotoxic effect in 4 of 6 human tumor xenografts, LXFL, LXFS, MEXF and OVXF; assay type: functional; outline: as §1
[7] = In vitro cytotoxic effect in 2 of 6 human tumor xenografts, LXFL and LXFS; assay type: functional; outline: as §1
[8] = target: Cyclin-dependent kinase 1 (starfish); experiment: Inhibition of Cell division cycle 2 (cdc2) kinase
[9] = In vitro cytotoxic effect in 0 of 6 human tumor xenografts; assay type: functional; outline: as §1
[10] = In vitro cytotoxic effect in 2 of 6 human tumor xenografts, LXFS and RXF; assay type: functional; outline: as §1
[11] = In vitro cytotoxic effect in 2 of 6 human tumor xenografts, LXFE and RXF; assay type: functional; conditions: in the assay text read “LXFL” for “LXFE”; outline: as §1

SMILES: CCCCCCCCCCCCOP(=O)([O-])OCC[N+]1(C)CCCCC1
- Cytotoxicity [1]: Weak activity
- Mean IC70 [2]: >10 µg/mL
- IC50 [3]: > 1000 µM

SMILES: CCCCCCCCCCCCOCCOP(=O)([O-])OCC[N+]1(C)CCOCC1
- Cytotoxicity [1]: Weak activity
- IC50 [3]: 610 µM
- Mean IC70 (LXFL 529/ LXFS 538): >10 µg/mL

SMILES: CCCCCCCCCCCCCCOCCOP(=O)([O-])OCC[N+]1(C)CCCCC1
- Cytotoxicity [1]: Weak activity
- IC50 [3]: 300 µM
- Mean IC70 (LXFL 529/ LXFS 538): >10 µg/mL

SMILES: CCCCCCCCCCCCCCCCOP(=O)([O-])OCC[N+]1(C)CCOCC1
- Mean IC70 [2]: >10 µg/mL
- Cytotoxicity [4]: Weak activity
- IC50 [3]: 40 µM

SMILES: CCCCCCCCCCCCCCCCOCCOP(=O)([O-])OCC[N+]1(C)CCOCC1
- IC70 (CXF1103): > 10 µg/mL
- IC70 (OVXF1023 cell line): > 10 µg/mL
- Cytotoxicity [5]: Weak activity
- IC70 (LXFL 529): 10.4 µg/mL (≈ 21 µM)
- IC70 (LXFS538): 5.12 µg/mL (≈ 10.4 µM)
- IC70 (MEXF989): 8.76 µg/mL (≈ 17.7 µM)
- IC50 [3]: 1000 µM
- IC70 (RXF 423): 4.76 µg/mL (≈ 9.64 µM)
- Mean IC70 (LXFL 529/ LXFS 538): 7.8 µg/mL

SMILES: CCCCCCCCCCCCCCCCOP(=O)([O-])OCC[N+]1(C)CCCCC1
- IC70 (CXF1103): > 10 µg/mL
- Cytotoxicity [6]: Weak activity
- IC70 (OVXF1023 cell line): 7.8 µg/mL (≈ 17.4 µM)
- IC70 (LXFL 529): 4.33 µg/mL (≈ 9.67 µM)
- IC70 (LXFS538): 1.9 µg/mL (≈ 4.23 µM)
- IC70 (MEXF989): 4.64 µg/mL (≈ 10.4 µM)
- Mean IC70 [2]: 5.6 µg/mL
- IC50 [3]: 460 µM
- IC70 (RXF 423): 10 µg/mL (≈ 22.3 µM)

SMILES: CCCCCCCCCCCCCCCCOCCOP(=O)([O-])OCC[N+]1(C)CCCCC1
- IC70 (CXF1103): > 10 µg/mL
- IC70 (OVXF1023 cell line): > 10 µg/mL
- IC70 (LXFL 529): 5.38 µg/mL (≈ 10.9 µM)
- IC70 (LXFS538): 4.54 µg/mL (≈ 9.23 µM)
- IC70 (MEXF989): > 10 µg/mL
- IC50 [3]: 100 µM
- Cytotoxicity [7]: Weak activity
- IC70 (RXF 423): 10 µg/mL (≈ 20.3 µM)
- Mean IC70 (LXFL 529/ LXFS 538): 7.9 µg/mL

SMILES: CCCCCCCCCCCCCCOP(=O)([O-])OCC[N+]1(C)CCOCC1
- Mean IC70 [2]: >10 µg/mL
- Cytotoxicity [4]: Weak activity
- IC50 [3]: 290 µM

SMILES: CCCCCCCCCCCCCCOP(=O)([O-])OCC[N+]1(C)CCCCC1
- IC50 [8]: > 1000 µM
- Mean IC70 [2]: >10 µg/mL
- NA [9]: inactive
- IC50 [3]: 490 µM

SMILES: CCCCCCCCCCCCOP(=O)([O-])OCC[N+]1(C)CCOCC1
- Mean IC70 [2]: >10 µg/mL
- NA [9]: inactive
- IC50 [3]: 500 µM

SMILES: CCCCCCCCCCCCCCOCCOP(=O)([O-])OCC[N+]1(C)CCOCC1
- IC70 (CXF1103): > 10 µg/mL
- IC70 (OVXF1023 cell line): > 10 µg/mL
- IC70 (LXFL 529): 10 µg/mL (≈ 21.5 µM)
- Cytotoxicity [10]: Weak activity
- IC70 (LXFS538): 5.85 µg/mL (≈ 12.6 µM)
- IC70 (MEXF989): > 10 µg/mL
- IC50 [3]: 380 µM
- IC70 (RXF 423): 6.74 µg/mL (≈ 14.5 µM)
- Mean IC70 (LXFL 529/ LXFS 538): 8.6 µg/mL

SMILES: CCCCCCCCCCCCCCCCOP(=O)([O-])OCC[N+](C)(C)C [MILTEFOSINE]
- IC70 (CXF1103): > 10 µg/mL
- Cytotoxicity [11]: Weak activity
- IC70 (OVXF1023 cell line): > 10 µg/mL
- IC70 (LXFL 529): 9.57 µg/mL (≈ 23.5 µM)
- IC70 (LXFS538): > 10 µg/mL
- IC70 (MEXF989): > 10 µg/mL
- Mean IC70 [2]: 8 µg/mL
- IC50 [3]: 25 µM
- IC70 (RXF 423): 2.75 µg/mL (≈ 6.76 µM)
